Screening data deposited in PubChem by The Scripps Research Institute Molecular Screening Center.
This is a sample that favours compounds with a hit; in the whole collection about 1.8% have one here.
EphB4 ephrin blk: blocks human EphB4 binding to ephrin-B2; P54760; EphB4 LBD / TNYL-RAW-Alexa532 peptide, fluorescence polarization; inhibition, % at 7 µM; hit rate 0.15% among 97,000; AID 720;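 active means inhibition above the screen-wide mean inhibition plus 3 SD, cut at about 15% in these data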;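 further: 0% = DMSO wells and 100% = excess unlabeled TNYL-RAW peptide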
S1P2 ag: S1P2 (human) receptor agonism; O95136; S1P2-expressing cell line, agonist reporter read-out; activation, % at 4.5 µM; hit rate 0.46% among 97,000; in the data active means activation above about 16%;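 further: 0% = vehicle low control and 100% = maximal reference agonist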
GALR2 agonist: agonists of human galanin receptor 2 (GALR2); O43603; GALR2-expressing cells, agonist activation read-out; activation, % (test concentration not listed); hit rate 0.48% among 140,000; AID 803; in the data active means activation above about 5%, passing the limit was not always enough;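 further: 0% = vehicle buffer wells and 100% = reference agonist at full effect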
Target sequence (O43603 whole entry, looked up): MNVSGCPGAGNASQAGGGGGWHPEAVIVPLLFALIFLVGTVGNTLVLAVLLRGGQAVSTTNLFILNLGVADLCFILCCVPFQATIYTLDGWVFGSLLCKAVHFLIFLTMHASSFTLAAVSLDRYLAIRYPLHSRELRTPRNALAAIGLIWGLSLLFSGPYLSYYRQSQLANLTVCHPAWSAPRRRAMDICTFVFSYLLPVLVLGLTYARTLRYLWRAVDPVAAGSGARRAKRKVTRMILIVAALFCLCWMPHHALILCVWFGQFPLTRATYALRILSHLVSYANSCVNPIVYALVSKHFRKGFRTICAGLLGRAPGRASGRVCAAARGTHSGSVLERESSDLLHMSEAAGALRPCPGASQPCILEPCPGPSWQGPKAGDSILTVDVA
Rev-RRE block: HIV Rev-RRE protein-RNA interaction inhibition; P05866; Rev peptide-RRE RNA binding, FRET; inhibition, % at 8 µM; hit rate 0.79% among 97,000;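 active means inhibition above the screen-wide mean plus 3 SD, cut at about 35% in these data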;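 further: 0% = median DMSO wells and 100% = median Neomycin B control wells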
Target sequence (P05866 whole entry, looked up): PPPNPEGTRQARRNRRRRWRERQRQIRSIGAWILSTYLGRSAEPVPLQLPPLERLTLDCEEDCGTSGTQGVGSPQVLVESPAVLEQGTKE
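Assay system: Rev peptide and RRE RNA, both fluorescently labelled; times: 5 min preincubation and 15 min binding, 25 °C; detection: FRET, ex 480 nm, em 540 and 671 nm; read-out basis: % inhibition from 671/540 nm acceptor-to-donor ratio, scaled between controls; benchmarks: DMSO low control, neomycin B high control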
GALR2 blocker: blocks the human galanin receptor 2; O43603; GALR2-expressing cells, antagonist mode; inhibition, % at 4 µM; hit rate 0.39% among 140,000; in the data active means inhibition above about 27%;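 further: cells stimulated with galanin 1-16 at roughly its EC80; 0% = agonist challenge control and 100% = basal control without agonist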
S1P2 blocker: antagonists of human S1P2 receptor; O95136; cell-based S1P2 antagonist assay, inhibition at 5 uM; inhibition, % at 5 µM; hit rate 0.21% among 97,000; AID 736; in the data active means inhibition above about 45%;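 further: CRE beta-lactamase reporter cells expressing human S1P2 stimulated with S1P; 0% = agonist at EC80 alone and 100% = agonist plus reference antagonist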
* marks the source's active call; other numbers are inactive results; [ ] = another dose, or the depositor's remark.

Results for Nc1c(C(=O)NCCN2CCOCC2)c2nc3ccccc3nc2n1CCc1ccccc1 ?
EphB4 ephrin blk: 8.0; S1P2 ag: 29.1*; GALR2 agonist: 8.6*; Rev-RRE block: 22.5; GALR2 blocker: -19.9; S1P2 blocker: -4.3

How did Cn1cc(Cl)c(C(=O)OCC(=O)Nc2ccccc2)n1 do in these assays?
EphB4 ephrin blk: 15.5*; S1P2 ag: -0.3; GALR2 agonist: -2.5; Rev-RRE block: 2.7; GALR2 blocker: 2.0; S1P2 blocker: 13.3

What do the screens show for `CCOc1cc(-c2ccc(N)c(OCC)c2)ccc1N`?
EphB4 ephrin blk: 1.3; S1P2 ag: -3.5; GALR2 agonist: -0.8; Rev-RRE block: 84.2*; GALR2 blocker: 2.5; S1P2 blocker: -9.7

Results for COc1ccc(OC)c(C2=Nn3c(nnc3C3CCCCC3)SC2)c1 ?
EphB4 ephrin blk: -1.6; S1P2 ag: 1.5; GALR2 agonist: -1.1; Rev-RRE block: 4.9; GALR2 blocker: -10.7; S1P2 blocker: -34.6

What do the screens show for `Cc1ccccc1NC(=O)CC(O)(C(F)(F)F)C(F)(F)F`?
EphB4 ephrin blk: 6.7; S1P2 ag: -2.8; GALR2 agonist: -1.0; Rev-RRE block: 6.0; GALR2 blocker: 2.0; S1P2 blocker: 5.6

Results for CC(C)CC(=O)Nc1cc([N+](=O)[O-])ccc1Cl ?
EphB4 ephrin blk: 3.2; S1P2 ag: 17.4*; GALR2 agonist: -3.0; Rev-RRE block: 8.2; GALR2 blocker: -7.6; S1P2 blocker: 7.0

What do the screens show for `CCOc1ccc(NC(=O)CCN2CCN(S(=O)(=O)c3ccc(OC)cc3)CC2)cc1`?
EphB4 ephrin blk: -1.0; S1P2 ag: -3.2; GALR2 agonist: -2.0; Rev-RRE block: 14.9; GALR2 blocker: -2.2; S1P2 blocker: 4.2

What do the screens show for `CCOC(=O)c1cc2c(=O)n3ccccc3nc2n(CCCOC)c1=NC(=O)c1cccnc1`?
EphB4 ephrin blk: -2.4; S1P2 ag: 21.7*; GALR2 agonist: 2.8; Rev-RRE block: 5.7; GALR2 blocker: -18.6; S1P2 blocker: -17.7

Results for COCCNC(=O)c1c(N)n(CCCn2ccnc2)c2nc3ccccc3nc12 ?
EphB4 ephrin blk: 4.7; S1P2 ag: 18.1*; GALR2 agonist: 0.0; Rev-RRE block: 14.5; GALR2 blocker: 11.6; S1P2 blocker: -5.3

Results for COc1ccc([N+](=O)[O-])cc1NC(=O)c1cn(-c2ccc(C)c(C)c2)c(=O)c2ccccc12 ?
GALR2 agonist: -0.6; GALR2 blocker: -1.6

How did O=C(Nc1ccc(Cl)c(Cl)c1)Nc1nnc(CSc2ccccc2)s1 do in these assays?
GALR2 agonist: -1.1; GALR2 blocker: 5.3

What do the screens show for `C=CCn1c(N)c(C(=O)OC(C)(C)C)c2nc3ccccc3nc21`?
EphB4 ephrin blk: 6.2; S1P2 ag: 2.2; GALR2 agonist: 1.5; Rev-RRE block: 17.2; GALR2 blocker: 17.2; S1P2 blocker: -28.4

What do the screens show for `CCOC(=O)c1cc2c(=O)n3ccccc3nc2n(CCOC)c1=NC(=O)C(C)(C)C`?
EphB4 ephrin blk: 1.3; S1P2 ag: 25.5*; GALR2 agonist: 8.7*; Rev-RRE block: 9.5; GALR2 blocker: -17.7; S1P2 blocker: 10.3

What do the screens show for `CNc1nc2[nH]c(=O)c3c(c2s1)OC(N)=C(C#N)C3c1cccc(F)c1` (centres undefined)?
EphB4 ephrin blk: -8.0; S1P2 ag: -3.0; GALR2 agonist: -0.9; Rev-RRE block: 99.1*[fluorescence artefact?]; GALR2 blocker: -1.9; S1P2 blocker: 2.8

How did COc1cccc(C2C3CN(C)CC=C3C(C#N)=C(N)C2(C#N)C#N)c1OC (centres undefined) do in these assays?
EphB4 ephrin blk: 1.3; S1P2 ag: -3.0; GALR2 agonist: 0.4; Rev-RRE block: 84.5*[fluorescence artefact?]; GALR2 blocker: -2.3; S1P2 blocker: 6.8

How did CCN(CC)S(=O)(=O)c1ccc(N2CCOCC2)c(NC(=O)CCC2CCCCC2)c1 do in these assays?
GALR2 agonist: 0.4; GALR2 blocker: -2.4

Results for COc1ccc2sc(SCCCS(=O)(=O)O)[n+](CCCS(=O)(=O)[O-])c2c1 ?
GALR2 agonist: -0.4; GALR2 blocker: 1.3

Results for Cc1ccc(C(=O)Nc2ccon2)cc1S(=O)(=O)N1CCCC1 ?
EphB4 ephrin blk: -2.7; S1P2 ag: -1.6; GALR2 agonist: -2.1; Rev-RRE block: 3.2; GALR2 blocker: -6.7; S1P2 blocker: -17.5

How did CCOC(=O)/C(=N/Nc1ccccc1)Sc1nnc(CCc2ccccc2)n1-c1ccccc1 do in these assays?
GALR2 agonist: -0.3; GALR2 blocker: -6.5

What do the screens show for `CCOC(=O)c1ccc(-c2cc(C)no2)[nH]1`?
GALR2 agonist: -1.6; GALR2 blocker: 6.4

How did Cc1ccc(NC(=S)NCCc2ccc(S(N)(=O)=O)cc2)c(C)c1 do in these assays?
EphB4 ephrin blk: 3.8; S1P2 ag: 101.8*; GALR2 agonist: -0.2; Rev-RRE block: 3.5; GALR2 blocker: -4.7; S1P2 blocker: 12.7

Results for O=C(N1CCOCC1)N1CCC(n2nnc3cc(F)ccc32)CC1 ?
EphB4 ephrin blk: -1.1; S1P2 ag: -3.1; GALR2 agonist: -2.6; Rev-RRE block: 39.6*; GALR2 blocker: -3.1; S1P2 blocker: 0.8

What do the screens show for `Nc1cc(N)c(OCC(F)(F)F)cc1OCC(F)(F)F`?
EphB4 ephrin blk: -1.4; S1P2 ag: -4.4; GALR2 agonist: -3.2; Rev-RRE block: 67.9*; GALR2 blocker: -2.7; S1P2 blocker: 7.5

What do the screens show for `CCOC(=O)c1ccccc1NC(=O)CSc1nc2ccccc2n1CC(=O)N1CCCC1`?
EphB4 ephrin blk: 9.8; S1P2 ag: 31.7*; GALR2 agonist: -0.2; Rev-RRE block: 12.2; GALR2 blocker: -0.4; S1P2 blocker: -61.3

What do the screens show for `N#Cc1c(N)nc2c(c1-c1ccc3c(c1)OCO3)CCc1ccccc1-2`?
GALR2 agonist: 4.9*; GALR2 blocker: -9.8

Results for CC1=C(C(=O)OC(C)C)[C@@H](c2ccc(C)o2)NC(=O)N1 ?
GALR2 agonist: -2.8; GALR2 blocker: 3.1

Results for O=C(NCCO)c1ccc2c(c1)S(=O)(=O)c1ccccc1C2=O ?
EphB4 ephrin blk: -1.6; S1P2 ag: -3.1; GALR2 agonist: 0.1; Rev-RRE block: 10.0; GALR2 blocker: -4.6; S1P2 blocker: 1.2

How did CCCn1nnc(NC(=O)c2cccc(OCc3ccccc3)c2)n1 do in these assays?
EphB4 ephrin blk: -2.9; S1P2 ag: -2.4; GALR2 agonist: -1.4; Rev-RRE block: 2.1; GALR2 blocker: 2.4; S1P2 blocker: -9.2

What do the screens show for `Cc1ccc(S(=O)(=O)Nc2nc3ccccc3nc2NCc2ccco2)cc1`?
EphB4 ephrin blk: 3.2; S1P2 ag: -2.5; GALR2 agonist: 0.7; Rev-RRE block: 45.8*; GALR2 blocker: 3.4; S1P2 blocker: 6.8

How did Cc1ccc(N2C(=N)/C(=C3/Nc4ccccc4S3)C(c3ccccc3)C2=O)cc1 (centres undefined) do in these assays?
GALR2 agonist: -1.3; GALR2 blocker: -3.5

How did COCC(C)n1c(C)cc(C(=O)COC(=O)CN=C2NS(=O)(=O)c3ccccc32)c1C (centres undefined) do in these assays?
GALR2 agonist: -1.5; GALR2 blocker: 3.3
